# Reference: ChEMBL document CHEMBL1921672, “Design, synthesis, and qualitative structure-activity evaluations of novel β-secretase inhibitors as potential Alzheimer's drug leads” (J Med Chem, 2011)
# Biological target: T1, Beta-secretase 1 (Homo sapiens, UniProt P56817)
# Assay: Inhibition of BACE1 expressing APP Swedish mutant using rhodamine-labeled EVNLDAEFK-quencher as substrate after 60 mins by FRET analysis
# Conditions: not given
# T1 sequence (P56817 whole entry): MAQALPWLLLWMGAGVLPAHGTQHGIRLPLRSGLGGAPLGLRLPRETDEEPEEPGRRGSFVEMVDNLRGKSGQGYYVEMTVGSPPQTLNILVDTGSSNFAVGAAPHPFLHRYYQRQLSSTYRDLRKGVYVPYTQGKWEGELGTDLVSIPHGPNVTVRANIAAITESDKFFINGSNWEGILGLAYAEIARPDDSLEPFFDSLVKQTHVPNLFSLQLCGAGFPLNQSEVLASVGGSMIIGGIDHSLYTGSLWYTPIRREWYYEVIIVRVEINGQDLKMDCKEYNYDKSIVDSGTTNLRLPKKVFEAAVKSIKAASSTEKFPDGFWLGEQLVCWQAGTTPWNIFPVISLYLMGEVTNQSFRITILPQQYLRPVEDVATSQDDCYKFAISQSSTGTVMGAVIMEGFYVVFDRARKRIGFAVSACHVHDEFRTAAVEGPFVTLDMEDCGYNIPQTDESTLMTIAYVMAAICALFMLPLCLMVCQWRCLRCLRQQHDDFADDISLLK
row,Structure (SMILES),IC50 [µM]
1,C[C@H](NC(=O)c1cc(-c2nc(-c3ccccc3)c[nH]2)cc(N(C)S(C)(=O)=O)c1)c1ccccc1,0.315
2,COc1ccc2nc(-c3cccc(-c4nc5ccccn5c4NC(C)(C)C)c3)[nH]c2c1,0.178
3,CC(C)(C)Nc1c(-c2ccc(-c3nc4ccc(F)cc4[nH]3)cc2)nc2ccccn12,2.48
4,Fc1ccc2nc(-c3cccc(-c4cn5ccccc5n4)c3)[nH]c2c1,0.035
5,Fc1ccc2nc(-c3cccc(-c4cn5ccc(F)cc5n4)c3)[nH]c2c1 [listing 1 of 2 here],0.018
6,COc1ccc2[nH]c(-c3cc(C(=O)N[C@@H](C)c4ccccc4)cc(N(C)S(C)(=O)=O)c3)nc2c1,0.545
7,C[C@H](NC(=O)c1cc(-c2nc3ccccc3[nH]2)cc(N(C)S(C)(=O)=O)c1)c1ccccc1,1.08
8,COc1ccc2nc(-c3cccc(-c4cn5ccccc5n4)c3)[nH]c2c1,0.026
9,CC(C)(C)Nc1c(-c2ccc(-c3nc4ccccc4[nH]3)cc2)nc2ccccn12,5.51
10,C[C@H](NC(=O)c1cc(-c2nc3cc(F)ccc3[nH]2)cc(N(C)S(C)(=O)=O)c1)c1ccccc1,0.786
11,C[C@H](NC(=O)c1cc(-c2ncc(-c3cccc(F)c3)[nH]2)cc(N(C)S(C)(=O)=O)c1)c1ccccc1,0.187
12,COc1ccc2nc(-c3ccc(-c4nc5ccccn5c4NC(C)(C)C)cc3)[nH]c2c1,2.24
13,c1cc(-c2cn3ccccc3n2)cc(-c2nc3ccccc3[nH]2)c1,0.961
14,CC(C)(C)Nc1c(-c2cccc(-c3nc4ccc(F)cc4[nH]3)c2)nc2ccccn12,0.312
15,COc1cccc(-c2c[nH]c(-c3cc(C(=O)N[C@@H](C)c4ccccc4)cc(N(C)S(C)(=O)=O)c3)n2)c1,0.077
16,CC(C)(C)Nc1c(-c2cccc(-c3nc4ccccc4[nH]3)c2)nc2ccccn12,0.514

# Biological target: T1, Beta-secretase 1
# Assay: Inhibition of BACE1 in human H4 cells expressing APP Swedish K595N and M596L double mutant assessed as inhibition of amyloid beta (1 to 40) production after 24 hrs by whole cell assay
# Assay type: cell-based
# Conditions: pooled result: one value given for 2 cell lines, strains, targets or settings
# Summary of the method: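 H4 neuroglioma cells carrying human APP K595N/M596L, seeded at 2 × 10⁵ cells/well and grown 24 h, then given increasing compound concentrations overnight (1% DMSO negative control). Medium Aβ40 or Aβ42 measured by sandwich immunoassay: biotinylated 4G8 plus C-terminal-specific rabbit antibodies, electrochemiluminescence read-out. Viability checked by MTT (0.5 mg/mL, 3 h, 570 nm). EC50 as mean of ≥3 experiments ± SD.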
row,Structure (SMILES),EC50 [µM]
1,C[C@H](NC(=O)c1cc(-c2nc(-c3ccccc3)c[nH]2)cc(N(C)S(C)(=O)=O)c1)c1ccccc1,0.45
2,COc1ccc2nc(-c3cccc(-c4nc5ccccn5c4NC(C)(C)C)c3)[nH]c2c1,0.31
3,Fc1ccc2nc(-c3cccc(-c4cn5ccccc5n4)c3)[nH]c2c1,0.12
4,Fc1ccc2nc(-c3cccc(-c4cn5ccc(F)cc5n4)c3)[nH]c2c1 [listing 1 of 2 here],0.037
5,COc1ccc2nc(-c3cccc(-c4cn5ccccc5n4)c3)[nH]c2c1,0.03
6,C[C@H](NC(=O)c1cc(-c2nc3cc(F)ccc3[nH]2)cc(N(C)S(C)(=O)=O)c1)c1ccccc1,0.23
7,COc1ccc2nc(-c3ccc(-c4nc5ccccn5c4NC(C)(C)C)cc3)[nH]c2c1,2.41
8,c1cc(-c2cn3ccccc3n2)cc(-c2nc3ccccc3[nH]2)c1,1.55
9,CC(C)(C)Nc1c(-c2cccc(-c3nc4ccc(F)cc4[nH]3)c2)nc2ccccn12,0.93
10,COc1cccc(-c2c[nH]c(-c3cc(C(=O)N[C@@H](C)c4ccccc4)cc(N(C)S(C)(=O)=O)c3)n2)c1,0.179

# Biological target: T1, Beta-secretase 1
# Assay: Inhibition of BACE1 expressing APP Swedish mutant using rhodamine-labeled EVNLDAEFK-quencher as substrate after 60 mins by Michaelis-Menten equation
# Conditions: not given
# Summary of the method: (§1)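 Same FRET set-up (750 nM peptide substrate, KM 20 μM, 1 U/mL enzyme, pH 4.5 acetate, 60 min, 25 °C). Apparent KI derived from steady-state rates with and without inhibitor (vI, v0), then converted to absolute KI by correcting for substrate concentration and KM.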
row,Structure (SMILES),Ki [µM]
1,C[C@H](NC(=O)c1cc(-c2nc(-c3ccccc3)c[nH]2)cc(N(C)S(C)(=O)=O)c1)c1ccccc1,0.304
2,COc1ccc2nc(-c3cccc(-c4nc5ccccn5c4NC(C)(C)C)c3)[nH]c2c1,0.253
3,CC(C)(C)Nc1c(-c2ccc(-c3nc4ccc(F)cc4[nH]3)cc2)nc2ccccn12,2.39
4,Fc1ccc2nc(-c3cccc(-c4cn5ccccc5n4)c3)[nH]c2c1,0.034
5,Fc1ccc2nc(-c3cccc(-c4cn5ccc(F)cc5n4)c3)[nH]c2c1 [listing 1 of 2 here],0.017
6,COc1ccc2[nH]c(-c3cc(C(=O)N[C@@H](C)c4ccccc4)cc(N(C)S(C)(=O)=O)c3)nc2c1,0.525
7,C[C@H](NC(=O)c1cc(-c2nc3ccccc3[nH]2)cc(N(C)S(C)(=O)=O)c1)c1ccccc1,1.04
8,COc1ccc2nc(-c3cccc(-c4cn5ccccc5n4)c3)[nH]c2c1,0.025
9,CC(C)(C)Nc1c(-c2ccc(-c3nc4ccccc4[nH]3)cc2)nc2ccccn12,5.31
10,C[C@H](NC(=O)c1cc(-c2nc3cc(F)ccc3[nH]2)cc(N(C)S(C)(=O)=O)c1)c1ccccc1,0.758
11,C[C@H](NC(=O)c1cc(-c2ncc(-c3cccc(F)c3)[nH]2)cc(N(C)S(C)(=O)=O)c1)c1ccccc1,0.18
12,COc1ccc2nc(-c3ccc(-c4nc5ccccn5c4NC(C)(C)C)cc3)[nH]c2c1,2.16
13,c1cc(-c2cn3ccccc3n2)cc(-c2nc3ccccc3[nH]2)c1,0.926
14,CC(C)(C)Nc1c(-c2cccc(-c3nc4ccc(F)cc4[nH]3)c2)nc2ccccn12,0.301
15,COc1cccc(-c2c[nH]c(-c3cc(C(=O)N[C@@H](C)c4ccccc4)cc(N(C)S(C)(=O)=O)c3)n2)c1,0.062
16,CC(C)(C)Nc1c(-c2cccc(-c3nc4ccccc4[nH]3)c2)nc2ccccn12,0.495

# Test system: not listed separately
# Assay: Selectivity ratio of IC50 for BACE2 to IC50 for BACE1
# Conditions: not given
row,Structure (SMILES),Ratio IC50
1,Fc1ccc2nc(-c3cccc(-c4cn5ccc(F)cc5n4)c3)[nH]c2c1 [listing 2 of 2 here],204
2,COc1ccc2nc(-c3cccc(-c4nc5ccccn5c4NC(C)(C)C)c3)[nH]c2c1,23
3,COc1ccc2[nH]c(-c3cc(C(=O)N[C@@H](C)c4ccccc4)cc(N(C)S(C)(=O)=O)c3)nc2c1,5
4,COc1cccc(-c2cnc(-c3cc(C(=O)N[C@@H](C)c4ccccc4)cc(N(C)S(C)(=O)=O)c3)[nH]2)c1,30
5,C[C@H](NC(=O)c1cc(-c2nc3cc(F)ccc3[nH]2)cc(N(C)S(C)(=O)=O)c1)c1ccccc1,5
6,COc1ccc2nc(-c3ccc(-c4nc5ccccn5c4NC(C)(C)C)cc3)[nH]c2c1,1.3

# Biological target: T2, Beta-secretase 2 (Homo sapiens, UniProt Q9Y5Z0)
# Assay: Inhibition of BACE2 expressing APP Swedish mutant using rhodamine-labeled EVNLDAEFK-quencher as substrate after 60 mins by Michaelis-Menten equation
# Conditions: not given
# Summary of the method: as §1
# T2 sequence (Q9Y5Z0 63-518 limits assumed, stated change not applied): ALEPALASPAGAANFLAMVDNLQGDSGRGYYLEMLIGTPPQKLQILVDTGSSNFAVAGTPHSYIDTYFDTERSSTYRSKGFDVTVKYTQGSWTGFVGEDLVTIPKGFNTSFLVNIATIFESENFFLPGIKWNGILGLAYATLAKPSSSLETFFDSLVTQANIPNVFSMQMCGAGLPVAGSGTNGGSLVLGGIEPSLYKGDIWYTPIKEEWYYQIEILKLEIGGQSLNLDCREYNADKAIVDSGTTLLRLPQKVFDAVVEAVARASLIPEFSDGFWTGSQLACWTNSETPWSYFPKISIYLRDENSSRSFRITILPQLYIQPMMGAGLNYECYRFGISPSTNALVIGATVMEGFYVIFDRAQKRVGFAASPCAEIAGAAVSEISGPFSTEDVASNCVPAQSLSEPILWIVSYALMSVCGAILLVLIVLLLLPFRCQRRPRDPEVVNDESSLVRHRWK
row,Structure (SMILES),Ki [µM]
1,C[C@H](NC(=O)c1cc(-c2nc(-c3ccccc3)c[nH]2)cc(N(C)S(C)(=O)=O)c1)c1ccccc1,1.73
2,COc1ccc2nc(-c3cccc(-c4nc5ccccn5c4NC(C)(C)C)c3)[nH]c2c1,4
3,CC(C)(C)Nc1c(-c2ccc(-c3nc4ccc(F)cc4[nH]3)cc2)nc2ccccn12,3.62
4,Fc1ccc2nc(-c3cccc(-c4cn5ccccc5n4)c3)[nH]c2c1,3.08
5,Fc1ccc2nc(-c3cccc(-c4cn5ccc(F)cc5n4)c3)[nH]c2c1 [listing 1 of 2 here],3.57
6,COc1ccc2[nH]c(-c3cc(C(=O)N[C@@H](C)c4ccccc4)cc(N(C)S(C)(=O)=O)c3)nc2c1,2.35
7,C[C@H](NC(=O)c1cc(-c2nc3ccccc3[nH]2)cc(N(C)S(C)(=O)=O)c1)c1ccccc1,2.07
8,COc1ccc2nc(-c3cccc(-c4cn5ccccc5n4)c3)[nH]c2c1,3.22
9,CC(C)(C)Nc1c(-c2ccc(-c3nc4ccccc4[nH]3)cc2)nc2ccccn12,5.51
10,C[C@H](NC(=O)c1cc(-c2nc3cc(F)ccc3[nH]2)cc(N(C)S(C)(=O)=O)c1)c1ccccc1,2.07
11,C[C@H](NC(=O)c1cc(-c2ncc(-c3cccc(F)c3)[nH]2)cc(N(C)S(C)(=O)=O)c1)c1ccccc1,1.82
12,COc1ccc2nc(-c3ccc(-c4nc5ccccn5c4NC(C)(C)C)cc3)[nH]c2c1,2.81
13,c1cc(-c2cn3ccccc3n2)cc(-c2nc3ccccc3[nH]2)c1,3.78
14,CC(C)(C)Nc1c(-c2cccc(-c3nc4ccc(F)cc4[nH]3)c2)nc2ccccn12,4.11
15,COc1cccc(-c2c[nH]c(-c3cc(C(=O)N[C@@H](C)c4ccccc4)cc(N(C)S(C)(=O)=O)c3)n2)c1,2.28
16,CC(C)(C)Nc1c(-c2cccc(-c3nc4ccccc4[nH]3)c2)nc2ccccn12,3.67

# Biological target: T2, Beta-secretase 2
# Assay: Inhibition of BACE2 expressing APP Swedish mutant using rhodamine-labeled EVNLDAEFK-quencher as substrate after 60 mins by FRET analysis
# Conditions: not given
row,Structure (SMILES),IC50 [µM]
1,C[C@H](NC(=O)c1cc(-c2nc(-c3ccccc3)c[nH]2)cc(N(C)S(C)(=O)=O)c1)c1ccccc1,1.79
2,COc1ccc2nc(-c3cccc(-c4nc5ccccn5c4NC(C)(C)C)c3)[nH]c2c1,4.12
3,CC(C)(C)Nc1c(-c2ccc(-c3nc4ccc(F)cc4[nH]3)cc2)nc2ccccn12,3.72
4,Fc1ccc2nc(-c3cccc(-c4cn5ccccc5n4)c3)[nH]c2c1,3.17
5,Fc1ccc2nc(-c3cccc(-c4cn5ccc(F)cc5n4)c3)[nH]c2c1 [listing 1 of 2 here],3.67
6,COc1ccc2[nH]c(-c3cc(C(=O)N[C@@H](C)c4ccccc4)cc(N(C)S(C)(=O)=O)c3)nc2c1,2.42
7,C[C@H](NC(=O)c1cc(-c2nc3ccccc3[nH]2)cc(N(C)S(C)(=O)=O)c1)c1ccccc1,2.13
8,COc1ccc2nc(-c3cccc(-c4cn5ccccc5n4)c3)[nH]c2c1,3.32
9,CC(C)(C)Nc1c(-c2ccc(-c3nc4ccccc4[nH]3)cc2)nc2ccccn12,5.68
10,C[C@H](NC(=O)c1cc(-c2nc3cc(F)ccc3[nH]2)cc(N(C)S(C)(=O)=O)c1)c1ccccc1,2.13
11,C[C@H](NC(=O)c1cc(-c2ncc(-c3cccc(F)c3)[nH]2)cc(N(C)S(C)(=O)=O)c1)c1ccccc1,1.87
12,COc1ccc2nc(-c3ccc(-c4nc5ccccn5c4NC(C)(C)C)cc3)[nH]c2c1,2.9
13,c1cc(-c2cn3ccccc3n2)cc(-c2nc3ccccc3[nH]2)c1,3.89
14,CC(C)(C)Nc1c(-c2cccc(-c3nc4ccc(F)cc4[nH]3)c2)nc2ccccn12,4.23
15,COc1cccc(-c2c[nH]c(-c3cc(C(=O)N[C@@H](C)c4ccccc4)cc(N(C)S(C)(=O)=O)c3)n2)c1,2.35
16,CC(C)(C)Nc1c(-c2cccc(-c3nc4ccccc4[nH]3)c2)nc2ccccn12,3.78

# Test system: not listed separately
# Assay: Aqueous solubility of the compound
# Assay type: physicochemical
# Conditions: water
# Summary of the method: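 Solubility estimated by HPLC. Salt sonicated 48 h in water, filtered through 0.45 μm, injected after a five-point calibration (1.44–18.0 mg/mL standards in acetonitrile/methanol 50:50 v/v; least-squares linear fit; triplicate injections). Reversed-phase C18 column, UV detection at 280 nm. Solubility taken where recovery began to fall with rising concentration.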
row,Structure (SMILES),solubility [mg/mL]
1,Cl.Fc1ccc2nc(-c3cccc(-c4cn5ccc(F)cc5n4)c3)[nH]c2c1,10
